# Like-named read-outs stand apart in the source and are kept apart here.
# Assays:
# [1] = tested on: cryopreserved human hepatocytes; experiment: Cytotoxicity; assay type: cell-based; details: 72 hours
# Method in brief: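 Cryopreserved hepatocytes from three donors (1 male, 2 female, Caucasian, 43–59 y) were thawed, plated at 0.15 million cells/well on collagen-coated plates at 37°C in 5% CO2, medium-changed after 2–4 h attachment, and recovered overnight. Cells were exposed to 0.3, 3 or 30 µM test compound or 0.1% DMSO vehicle for 72 h, with medium renewed daily. MTS conversion to formazan was then read, in triplicate.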
# [2] = tested on: Salmonella typhimurium TA 1535; assay type: cell-based; details: plate incorporation
# [3] = tested on: Salmonella typhimurium TA 98; experiment: Ames bacterial reverse mutation assay, plate incorporation method; assay type: cell-based
# [4] = tested on: Salmonella typhimurium TA 1535; assay type: cell-based; details: pre-incubation
# [5] = tested on: CYP1A2; experiment: CYP mRNA induction in human hepatocytes; assay type: in vitro ADME; details: 0.3, 3, 30 µM; 72 hours; 3 donors
# [6] = Red blood cell distribution in whole blood; assay type: in vitro ADME; details: human, whole blood (pooled, EDTA)
# [7] = Stability in human whole blood; assay type: in vitro ADME; details: 37°C, no increase in salicylic acid
# [8] = In vitro metabolism in cryopreserved hepatocytes; assay type: in vitro ADME; details: rabbit hepatocytes; 25 µM; 4 hours
# [9] = In vitro metabolism in cryopreserved hepatocytes; assay type: in vitro ADME; details: human hepatocytes; 25 µM; 4 hours
# [10] = tested on: C. elegans; details: ref Nguyen et al., 2016; cited from earlier work
# [11] = +S9, 0.05 mg/plate as printed (third dose row)
# [12] = −S9, 0.05 mg/plate as printed (third dose row)
compound,measurement,setting,value
"CC(=O)O.NCc1ccccc1O [2-HOBA, 2-Hydroxybenzylamine acetate]",% formazan absorbance relative to vehicle,"[1]; all concentrations (0.3, 3, 30 µM), any donor",≥ 94%
same,Formazan absorbance,"[1]; donor 1, 0.3 µM",0.82
same,Formazan absorbance (% of vehicle),"[1]; donor 1, 0.3 µM",117 % of vehicle
same,Formazan absorbance,"[1]; donor 1, 3 µM",0.81
same,Formazan absorbance (% of vehicle),"[1]; donor 1, 3 µM",115 % of vehicle
same,Formazan absorbance,"[1]; donor 1, 30 µM",0.75
same,Formazan absorbance (% of vehicle),"[1]; donor 1, 30 µM",107 % of vehicle
same,Formazan absorbance,"[1]; donor 2, 0.3 µM",0.37
same,Formazan absorbance (% of vehicle),"[1]; donor 2, 0.3 µM",94 % of vehicle
same,Formazan absorbance,"[1]; donor 2, 3 µM",0.38
same,Formazan absorbance (% of vehicle),"[1]; donor 2, 3 µM",96 % of vehicle
same,Formazan absorbance,"[1]; donor 2, 30 µM",0.39
same,Formazan absorbance (% of vehicle),"[1]; donor 2, 30 µM",100 % of vehicle
same,Formazan absorbance,"[1]; donor 3, 0.3 µM",0.64
same,Formazan absorbance (% of vehicle),"[1]; donor 3, 0.3 µM",99 % of vehicle
same,Formazan absorbance,"[1]; donor 3, 3 µM",0.66
same,Formazan absorbance (% of vehicle),"[1]; donor 3, 3 µM",102 % of vehicle
same,Formazan absorbance,"[1]; donor 3, 30 µM",0.67
same,Formazan absorbance (% of vehicle),"[1]; donor 3, 30 µM",104 % of vehicle
same,Formazan absorbance,"[1]; mean of 3 donors, 0.3 µM",0.61
same,Formazan absorbance (% of vehicle),"[1]; mean of 3 donors, 0.3 µM",103 % of vehicle
same,Formazan absorbance,"[1]; mean of 3 donors, 3 µM",0.62
same,Formazan absorbance (% of vehicle),"[1]; mean of 3 donors, 3 µM",104 % of vehicle
same,Formazan absorbance,"[1]; mean of 3 donors, 30 µM",0.61
same,Formazan absorbance (% of vehicle),"[1]; mean of 3 donors, 30 µM",103 % of vehicle
same,Mean plate counts (revertant colonies),"[2]; +S9, 0.05 mg/plate",9.3±1.5
same,Mean plate counts (revertant colonies),[2]; [11],10.7±0.6
same,Mean plate counts (revertant colonies),"[2]; +S9, 0.15 mg/plate",9.0±1.0
same,Mean plate counts (revertant colonies),"[2]; +S9, 1.5 mg/plate",10.3±1.5
same,Mean plate counts (revertant colonies),"[2]; +S9, 5 mg/plate",10.3±1.5
same,Change in revertant colony counts vs negative control (mutagenicity),"[2]; +S9 and −S9, all dose levels",No changes in revertant colony counts were observed
same,Mean plate counts (revertant colonies),"[2]; −S9, 0.05 mg/plate",10.7±0.6
same,Mean plate counts (revertant colonies),[2]; [12],10.7±1.2
same,Mean plate counts (revertant colonies),"[2]; −S9, 0.15 mg/plate",11.0±1.0
same,Mean plate counts (revertant colonies),"[2]; −S9, 1.5 mg/plate",10.7±1.2
same,Mean plate counts (revertant colonies),"[2]; −S9, 5 mg/plate",11.0±1.0
same,Mean plate counts (revertant colonies),"[3]; +S9, 0.05 mg/plate",20.7±1.2
same,Mean plate counts (revertant colonies),[3]; [11],20.7±1.2
same,Mean plate counts (revertant colonies),"[3]; +S9, 0.15 mg/plate",21.0±3.0
same,Mean plate counts (revertant colonies),"[3]; +S9, 1.5 mg/plate",21.3±1.5
same,Mean plate counts (revertant colonies),"[3]; +S9, 5 mg/plate",22.0±2.0
same,Change in revertant colony counts vs negative control (mutagenicity),"[3]; +S9 and −S9, all dose levels",No changes in revertant colony counts were observed
same,Mean plate counts (revertant colonies),"[3]; −S9, 0.05 mg/plate",19.7±1.5
same,Mean plate counts (revertant colonies),[3]; [12],22.0±3.6
same,Mean plate counts (revertant colonies),"[3]; −S9, 0.15 mg/plate",20.0±1.0
same,Mean plate counts (revertant colonies),"[3]; −S9, 1.5 mg/plate",21.3±1.5
same,Mean plate counts (revertant colonies),"[3]; −S9, 5 mg/plate",21.0±2.0
same,Mean plate counts (revertant colonies),"[4]; +S9, 0.05 mg/plate",12.0±2.0
same,Mean plate counts (revertant colonies),"[4]; +S9, 0.15 mg/plate",12.0±1.0
same,Mean plate counts (revertant colonies),"[4]; +S9, 0.5 mg/plate",14.3±2.1
same,Mean plate counts (revertant colonies),"[4]; +S9, 1.5 mg/plate",12.3±0.6
same,Mean plate counts (revertant colonies),"[4]; +S9, 5 mg/plate",11.7±2.1
same,Change in revertant colony counts vs negative control (mutagenicity),"[4]; +S9 and −S9, all dose levels",No changes in revertant colony counts were observed
same,Mean plate counts (revertant colonies),"[4]; −S9, 0.05 mg/plate",12.7±1.5
same,Mean plate counts (revertant colonies),[4]; [12],12.0±1.0
same,Mean plate counts (revertant colonies),"[4]; −S9, 0.15 mg/plate",11.7±1.5
same,Mean plate counts (revertant colonies),"[4]; −S9, 1.5 mg/plate",11.3±1.5
same,Mean plate counts (revertant colonies),"[4]; −S9, 5 mg/plate",12.0±1.7
same,CYP1A2 mRNA induction (concentration-dependent >2-fold increase),[5],no evidence of mRNA induction
same,"Kp at 2 h, 1 µM",[6],1.26 ± 0.01
same,"Kp at 2 h, 10 µM",[6],1.08
same,"blood plasma ratio at 2 h, 1 µM",[6],1.12 ± 0.03
same,"blood plasma ratio at 2 h, 10 µM",[6],1.04
same,metabolism in whole blood,[7],some 2-HOBA metabolism was observed
same,principle metabolites observed,[8],salicylic acid (M1) and the glycoside conjugate metabolite of 2-HOBA
same,principle metabolites observed,[9],salicylic acid (M1) and the glycoside conjugate metabolite of 2-HOBA
same,lifespan,[10],increased lifespan

# Source: publication PMC6220894 (Food and chemical toxicology : an international journal …, 2018)
